Screening results deposited in PubChem by several laboratories.
KCNQ1 pot – potentiators or activators of KCNQ1 channel, primary screen, cell-based, thallium flux, high-throughput; Potassium voltage-gated channel subfamily KQT member 1 (Homo sapiens), P51787; CHO-K1 KCNQ1, thallium flux FluxOR fluorescence; hits give high values; B-score at 10 µM; 310,000 tested, 0.35% active;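 active means fluorescence ratio B-score, a plate-corrected score, at least three library SD, with initial intensity B-score within 5 SD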
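System: Stable KCNQ1 CHO-K1 line | Incubation: 90 min dye loading and 20 min compound exposure, both at room temperature | Measure: Ratio B score | Medium: Assay buffer for compound exposure, DMSO matched across wells | Compound dosing: Single-concentration screen | Probe or stimulus: K+/Tl+ depolarizing stimulus | Measured by: Kinetic FluxOR fluorescence, 10 s baseline plus 110 s post-stimulus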
hERG protect – hERG rescue from dofetilide block, primary screen, cell-based, CHO-hERG, FluxOR thallium flux, dofetilide IC70; AID 1511, 2009; 310,000 tested, 0.51% active; dofetilide IC70 present; activation (rescue from dofetilide block), less the hit threshold, % at 10 µM;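 active means activation above the mean of controls blocked by dofetilide plus 5 SD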;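 further: thallium influx through hERG after potassium depolarization seen as dye fluorescence rise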
KCNQ1 block – inhibitors of human KCNQ1 channel, primary screen, cell-based, thallium flux, high-throughput. Potassium voltage-gated channel subfamily KQT member 1 (Homo sapiens), P51787. CHO-K1 KCNQ1, FluxOR thallium flux fluorescence; hits give high values. B-score at 10 µM. 310,000 tested, 1.3% active. AID 2642, 2010;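 active means compounds whose thallium flux B-score, printed positive for inhibition, exceeds three library SD while starting fluorescence stays within three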;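 further: channel opened by potassium depolarization with thallium stimulus after 20 min compound exposure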
KCNK3 block – human KCNK3 channel inhibitors, primary screen, CHO cells, FluxOR thallium flux, B-score; FluxOR fluorescence; hits give low values; AID 602410, 2012; Potassium channel subfamily K member 3 (Homo sapiens), O14649; B-score at 10 µM; 340,000 tested, 0.84% active;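 active means B-score under library mean minus 4 SD, starting fluorescence ratio at most library mean plus 5 SD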;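 further: more negative B-score means stronger inhibition of thallium flux through KCNK3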
Target sequence (O14649 whole entry, looked up): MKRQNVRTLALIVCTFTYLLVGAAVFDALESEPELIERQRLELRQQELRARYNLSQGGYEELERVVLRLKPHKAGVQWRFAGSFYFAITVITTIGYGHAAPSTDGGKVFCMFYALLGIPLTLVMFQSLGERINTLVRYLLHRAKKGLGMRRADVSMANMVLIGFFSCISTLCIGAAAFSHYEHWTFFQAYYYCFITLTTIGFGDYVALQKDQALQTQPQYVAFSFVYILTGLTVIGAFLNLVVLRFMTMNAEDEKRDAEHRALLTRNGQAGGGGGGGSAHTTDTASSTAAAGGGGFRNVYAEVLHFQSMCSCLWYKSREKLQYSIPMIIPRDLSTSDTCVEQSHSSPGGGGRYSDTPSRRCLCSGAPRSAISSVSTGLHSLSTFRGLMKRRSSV
KCNK9 inh – KCNK9 potassium channel inhibitors, primary screen, HEK293 cells, thallium flux; FluxOR thallium flux fluorescence; hits give low values; B-score at 10 µM; 310,000 tested, 1.2% active;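 active means ratio B-score over 3 SD below the library mean, with starting fluorescence within 5 SD of its mean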;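 further: negative B-score means less thallium flux so channel inhibition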
KCC2 mod – KCC2 cotransporter modulators, thallium flux, primary screen, cell-based, HEK293 KCC2, FluoZin-2 fluorescence, MLSMR; Solute carrier family 12 member 5 (Homo sapiens), Q9H2X9; B-score of Tl+ flux slope (higher = more flux/activation; lower = inhibition) at 10 µM; KCC2 cells, thallium flux FluoZin-2 fluorescence; 190,000 tested, 2.2% active;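 active means thallium flux slope and its plate-corrected score both differing from the plate sample mean at a set confidence after two filtering rounds, in either direction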;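 further: slope of fluorescence scaled to starting intensity during 10 to 20 s after thallium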
KCC2 secondary – KCC2 modulators in sodium-free buffer, confirmation, cell-based, HEK293 KCC2, thallium flux, secondary assay | AID 1713, 2009 | FluoZin2 fluorescence; hits give high values | normalised thallium flux (F/F0 slope) at 10 µM | 3,700 tested, 15% active | shares compounds with KCC2 mod;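 active means thallium flux slope above the same plate's solvent-only control mean plus 3 SD; inconclusive means the two replicate wells disagree; inactive means no significant difference from solvent-only control wells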
KCC2 bumet counter – thallium flux persisting under bumetanide in KCC2 cells, confirmation, counter-screen for KCC2 modulator project, cell-based, HEK293 KCC2, FluoZin2, secondary assay 3; shares compounds with KCC2 mod; HEK293-KCC2 + bumetanide/ouabain; hits give high values; normalized thallium flux at 10 µM; 3,700 tested, 49% active; AID 1714, 2009;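 active means thallium entry rate above the same plate's blocked-transporter control wells by more than 3 SD; inconclusive means the two repeat wells disagree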;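 further: raw slope of fluorescence over initial fluorescence between 10 and 20 s after thallium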
KCC2 sec2 – KCC2 modulators without ouabain present, confirmation, cell-based, HEK293 KCC2, thallium flux, FluoZin2, secondary assay 2; shares compounds with KCC2 mod; thallium flux FluoZin2 fluorescence; actives lie on both sides; F/F0 rise rate, 10–20 s post-thallium; normalized thallium flux at 10 µM; 3,700 tested, 23% active; AID 1715, 2009;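 active means thallium flux slope more than 3 SD above or below the plate's solvent-only control mean, mostly below; inconclusive means the two repeat wells disagreed; inactive means no significant shift from solvent-only controls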;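 further: raw slope with 0.1% DMSO as baseline and bumetanide as block control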
HEK counter1 – thallium flux modulation in parental HEK cells, confirmation, counter-screen for KCC2 modulator project, cell-based, counterscreen 1; shares compounds with KCC2 mod; HEK293 parental cells, thallium flux FluoZin2, ouabain; baseline-ratio fluorescence slope, 10–20 s after thallium; thallium flux rate (normalised fluorescence) at 10 µM; 3,700 tested, 46% active; AID 1716, 2009;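 active means thallium flux rate significantly above the same plate's solvent-only control wells, beyond their mean plus 3 SD; inconclusive means the two replicate wells gave conflicting results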
KCC2 retest ouab – KCC2 inhibitors and activators, ouabain retest, confirmation, HEK-KCC2 cells; AID 1717, 2009; HEK293-KCC2, thallium flux FluoZin2 fluorescence; bidirectional: low = inhibitor, high = activator; 3,700 tested, 48% active; raw Tl+ flux slope (below DMSO = inhibition, above = activation) at 10 µM; shares compounds with KCC2 mod;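 active means thallium flux slope beyond 3 SD from same-plate DMSO control mean in most replicates, usually higher, sometimes lower; inconclusive means repeat tests gave conflicting results; inactive means no significant difference from controls in most replicates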;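 further: slope of initial-normalized fluorescence between seconds 10 and 20 after thallium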
HEK counter2 – native HEK Tl+ uptake effects, second counter-screen – HEK cells, counterscreen 2, counter-screen for KCC2 modulator project, confirmation | shares compounds with KCC2 mod | HEK293 parental, thallium flux FluoZin-2 fluorescence slope | thallium flux slope at 10 µM | 3,700 tested, 33% active | AID 1718, 2009;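 active means thallium flux slope above the same plate's solvent-control mean plus 3 SD in both duplicate wells; inconclusive means duplicate wells that disagreed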;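 further: run without ouabain in cells lacking the KCC2 cotransporter; slope of fluorescence scaled to its starting value between 10 and 20 s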
Starred values were filed as active, the others as inactive; i = inactive; ? = inconclusive; / = no result given. In the library only some 4.1% were active in any assay of this set; here they are far more common.

SMILES	KCNQ1 pot	hERG protect	KCNQ1 block	KCNK3 block	KCNK9 inh	KCC2 mod	KCC2 secondary	KCC2 bumet counter	KCC2 sec2	HEK counter1	KCC2 retest ouab	HEK counter2
CCn1c(CSc2nc3ccccc3n2C)nc2ccccc21	i	-10	i	i	i	-4*	?	0.0038	0.022*	?	0.014*	0.0095
CN1C(=O)N(CC(=O)N2CCN(c3ncccn3)CC2)C(=O)C12CCCCC2	/	/	/	i	/	/	/	/	/	/	/	/
CC1CCCC/C1=N\NC(=S)Nc1ccccc1 (configuration not stated)	i	-6	i	i	i	9.5*	0.013*	0.053*	0.035	0.019*	0.048*	0.013*
CCOC(=O)C1NC(=O)CC1c1ccccc1 (configuration not stated)	i	-9	i	i	i	0.42	/	/	/	/	/	/
Cc1ccc(-n2nnnc2SCC(=O)NC2CCCc3ccccc32)cc1 (configuration not stated)	i	-5	i	i	i	-4.6*	0.0068	0.0033*	0.026*	?	0.014*	0.0095
CCCCNC(=S)N/N=C/c1ccc(C)s1	i	-12	i	i	i	4*	?	0.027*	0.031	0.012*	0.021*	0.014*
COc1cc(/C=C/C(=O)Nc2cccc(S(=O)(=O)NC3=NCCCCC3)c2)ccc1OCC#N	i	-18	i	i	i	/	/	/	/	/	/	/
C=CCn1c(=S)[nH]c2cc(C(=O)Nc3ccc(F)cc3)ccc2c1=O	i	-8	i	i	i	/	/	/	/	/	/	/
Cc1c(NS(=O)(=O)c2cccc(C(=O)NCc3cccc(Cl)c3)c2)c(=O)n(-c2ccccc2)n1C	/	/	/	i	/	/	/	/	/	/	/	/
Cc1onc(-c2ccccc2)c1C(=O)NNC(=S)NC(=O)c1ccc2c(c1)OCO2	i	-11	i	i	i	16*	0.014*	0.034*	0.036	?	0.03*	?
S=C(Nc1ccccc1)Nc1nc2ccccc2n1CCOc1ccccc1	i	2	i	i	i	29*	0.011*	0.059*	0.029	0.017*	0.036*	?
N#Cc1nc(Cc2ccccc2)oc1N1CCC(C(N)=O)CC1	i	-6	i	i	i	/	/	/	/	/	/	/
CCCCn1c(N)c(N(CC)C(=O)c2cc(S(=O)(=O)N3CCCCCC3)ccc2OC)c(=O)[nH]c1=O	i	-12	i	i	i	/	/	/	/	/	/	/
COc1ccc([C@H]2C(C(=O)O)=C[C@@H](CC3CCCC3)N2S(=O)(=O)c2ccc(C)cc2)cc1OC	/	/	/	i	/	/	/	/	/	/	/	/
S=c1[nH]nc(-c2ccc(Br)cc2)n1Cc1ccco1	i	-12	i	i	i	/	0.0065	0.016*	0.029	0.015*	?	0.014*
COC(=O)[C@]1(Cc2ccccc2)N[C@H](c2ccc(-c3ccc4c(c3)OCO4)cc2)[C@@H]2C(=O)N(C)C(=O)[C@@H]21	i	-7	i	i	i	/	/	/	/	/	/	/
CC(C)(C)c1cc(CCC(=O)NNC(=S)NC(=O)c2ccccc2)cc(C(C)(C)C)c1O	36*	-8	i	i	i	54*	0.033*	0.11*	0.036	0.091*	0.082*	0.02*
COc1ccccc1-c1csc(Cc2nnc3n2CCCCC3)n1	i	-8	i	i	i	-1.4	/	/	/	/	/	/
COc1ccc(-n2c(C)nc3cc(C(=O)NCCN4CCOCC4)ccc32)cc1	i	-11	i	i	i	-6.3*	0.0059	0.0048	0.031	0.0074	0.02	0.01
Nn1c(Cc2cccc3ccccc23)nnc1SCC(=O)NC1CCS(=O)(=O)C1 (configuration not stated)	i	-8	i	i	i	5.7*	0.0092	0.0056	0.036	0.0083	0.019	0.012
Fc1ccc(C2=Nc3cccc4cccc(c34)N2)cc1	i	-1	i	i	i	/	/	/	/	/	/	/
CC(=O)c1cc(NC(=O)c2ccc(Cl)cc2)c(=O)oc1/C=C/N(C)C	i	-20	i	i	i	-3*	?	-0.0026*	0.021*	0.0027*	0.008*	0.0048*
CCC1(c2ccc(Cl)cc2)NC(=S)N(c2ccc(C)cc2)N1 (configuration not stated)	68*	38*	i	i	i	52*	0.041*	0.096*	?	0.083*	0.074*	0.028*
COC1=C/C(=C/c2c(N)n3nc(-c4ccc(C)cc4)sc3nc2=O)C=CC1=O	/	/	/	i	/	9.8*	0.0065	0.063*	?	0.083*	?	0.024*
